In PubChem BioAssay:
Unmarked numbers belong to inactive results. Active and inactive are the calls of the source.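 The calls were made as follows, unless noted: active = growth inhibition above 25% in both replicates, a cutoff set 3 SD above the mean; inconclusive = above 25% in only one replicate; inactive = the rest.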

Assay: S. cerevisiae growth inhibition in permissive medium (OD615), pilot counter-assay for S. cerevisiae lifespan shortening project, permissive growth control (AID 705)
Details: OD615, 24 h, at 10 µM, active compounds read high
Summary of the method: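 assay system = Saccharomyces cerevisiae strain carrying genetically modified DeaD replicative-lifespan system | medium = SC raffinose/galactose permissive medium | dosing = 10 µM single dose, 0.25% DMSO | schedule = 24 h compound exposure at 30 °C after 4 h pre-growth | measured by = OD at 615 nm | read-out basis = growth inhibition from lowered OD615 after 24 h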

Row | SMILES | growth inhibition [%]
1 | O=C(CCCN1C(=O)c2ccccc2C1=O)Nc1ccccc1C(=O)N1CCOCC1 | -5.06
2 | COc1cccc(C2CC(=O)N3CN(c4ccccc4F)CSC3=C2C#N)c1 (stereo not given) | 6.38
3 | C=CCNc1oc(Cc2cccc3ccccc23)nc1C#N | -19.8
4 | O=C(c1ccccc1)c1ccc2nc(N3CCCCC3)c3nncn3c2c1 | 12.4
5 | O=C(CSCC(=O)NC1CC1)Nc1ccccc1 | -0.675
6 | Cc1ccc(N(C(=O)c2cccs2)C2C=CS(=O)(=O)C2)cc1 (stereo not given) | -11.1
7 | COc1ccc(NC(=O)N(Cc2ccc(C)cc2)Cc2ccccn2)c(OC)c1 | -3.04
8 | CC(=O)C(C)Oc1ccc2c3c(c(=O)oc2c1)CCCC3 (stereo not given) | -6.26
9 | CC(=O)c1c(C)oc(C)c1CSCc1ccc(C(=O)O)o1 | -4.54
10 | CCn1c(CNC(=O)C(C)(C)C)nc2ccccc21 | -13.2
11 | Cc1cc(C)n(-c2nnc(C)n2/N=C/c2cc(Br)ccc2OCc2ccccc2)n1 | -10.3
12 | CCC(=O)Nc1cccc(-c2nnc(SCC(=O)c3ccccc3)n2C)c1 | 0.325
13 | O=C(COc1cccc2ccccc12)N1CCN(c2ccccc2)CC1 | -6.48
14 | O=C(O)CSc1cccc2cccnc12 | 15.6
15 | CN=C1SC(CC(=O)Nc2ccccc2F)C(=O)N1C (stereo not given) | 0.635
16 | COc1ccc2[nH]c(C)c(CN3CCC(C)CC3)c(=O)c2c1 | 0.03
17 | O=C(OCN1C(=O)c2ccccc2C1=O)c1ccco1 | -3.8
18 | O=C1CC(N2CCN(C(c3ccccc3)c3ccccc3)CC2)C(=O)N1 (stereo not given) | -8.31
19 | CCN(CC)CCNC(=O)Cn1cnc2sc(C)c(S(=O)(=O)N3CCOCC3)c2c1=O | 6.37
20 | COc1ccc(C2CC(c3ccc(F)cc3)Nc3nc(N)nn32)cc1 (stereo not given) | -3.94

Row | SMILES | growth inhibition [%]
21 | CCOc1ccccc1C(=O)NC1CCN(Cc2nnnn2C2CCCC2)CC1 | -6.12
22 | CCOc1ccc(C(=O)Nc2c3c(nn2-c2ccc(C)cc2)CS(=O)C3)cc1OCC (stereo not given) | 2.17
23 | Cc1ccc(-c2nn(C)c(=O)c3ccccc23)cc1CNC(=O)c1ccco1 | -19.5
24 | O=C(CNS(=O)(=O)c1ccc(C(=O)N2CCCCC2)cc1)N1CCCCC1 | -11.9
25 | CCOC(=O)CON1C(=O)C(C)(C)N(OCC(=O)OCC)C(=O)C1(C)C | -0.865
26 | Cc1[nH]c2ccc(-c3n[nH]c(=S)n3C)cc2c1C | -4.45
27 | Cc1onc(-c2ccccc2Cl)c1C(=O)OCN1C(=O)c2ccccc2C1=O | -16.8
28 | CSC1=NCCN1C(=O)c1cccs1 | -2.12
29 | O=C(C1CCC(CNc2c(N3CCCCC3)c(=O)c2=O)CC1)N1CCN(c2ccccn2)CC1 (stereo not given) | -4.55
30 | CC1CCCN(c2nc3c(c(=O)[nH]c(=O)n3C)n2Cc2ccccc2Cl)C1 (stereo not given) | -15.4
31 | COc1ccc(CC(=O)N2CC3(C)CC2CC(C)(C)C3)cc1OC (stereo not given) | -8.12
32 | Cc1cccnc1NC(=O)c1c(O)c2ccccc2n(C)c1=O | 3.49
33 | CCN(CC)P1(=O)OC(c2cc(OC)c(OC)c(OC)c2)=Nc2c1c(C)nn2-c1ccccc1 (stereo not given) | -7.12
34 | CCOc1ccc(NC(=O)CSc2nnc(Cn3c(=O)sc4ccccc43)n2C)cc1 | -5.25
35 | Cc1ccc(N(C(=O)CC2NC(=O)NC2=O)C2(C(=O)NC3CCCC3)CCCCC2)cc1 (stereo not given) | -9.96
36 | Cn1c(NC(=O)Cc2ccc(F)cc2)cc(=O)n(C)c1=O | -5.41
37 | COc1ccc(C2CC(=O)c3cnc(NC(=O)c4ccccc4)nc3C2)cc1OC (stereo not given) | -3.28
38 | Cc1cccc(N2CCN(C(=O)C3CCN(c4nnc(-n5cccc5)s4)CC3)CC2C)c1 (stereo not given) | -6.52
39 | O=C(NCc1ccccc1)c1cc(S(=O)(=O)N2CCOCC2)ccc1F | -3.95
40 | O=C(CN1C(=O)C2C3C=CC(C3)C2C1=O)Nc1ccc2nccnc2c1 (stereo not given) | 7.15

Assay: S. cerevisiae growth inhibition in restrictive medium, OD615, pilot screen, restrictive growth control, yeast lifespan reduction project (AID 706;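 active = growth inhibition above a set limit, 3 SD over mean compound inhibition, in both replicates, cut at about 43% in these data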;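 also: modified DeaD lifespan yeast strain shifted to restrictive glucose medium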)
Details: OD615, 48 h, at 10 µM, active compounds read high
Summary of the method: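 Buffer or medium: CSMM-D glucose medium. Material: genetically modified Saccharomyces cerevisiae, DeaD replicative lifespan assay strain. Times: 48 h compound exposure at 30 °C. Measured by: optical density at 615 nm.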

Row | SMILES | growth inhibition
41 | O=C(CCCN1C(=O)c2ccccc2C1=O)Nc1ccccc1C(=O)N1CCOCC1 | 2.61%
42 | COc1cccc(C2CC(=O)N3CN(c4ccccc4F)CSC3=C2C#N)c1 (stereo not given) | 2.71%
43 | C=CCNc1oc(Cc2cccc3ccccc23)nc1C#N | -9.46%
44 | O=C(c1ccccc1)c1ccc2nc(N3CCCCC3)c3nncn3c2c1 | 57.7% (active)
45 | O=C(CSCC(=O)NC1CC1)Nc1ccccc1 | -11.9%
46 | Cc1ccc(N(C(=O)c2cccs2)C2C=CS(=O)(=O)C2)cc1 (stereo not given) | -10.6%
47 | COc1ccc(NC(=O)N(Cc2ccc(C)cc2)Cc2ccccn2)c(OC)c1 | 7.11%
48 | CC(=O)C(C)Oc1ccc2c3c(c(=O)oc2c1)CCCC3 (stereo not given) | 9.38%
49 | CC(=O)c1c(C)oc(C)c1CSCc1ccc(C(=O)O)o1 | 0.22%
50 | CCn1c(CNC(=O)C(C)(C)C)nc2ccccc21 | -10.8%
51 | Cc1cc(C)n(-c2nnc(C)n2/N=C/c2cc(Br)ccc2OCc2ccccc2)n1 | 13.9%
52 | CCC(=O)Nc1cccc(-c2nnc(SCC(=O)c3ccccc3)n2C)c1 | 45.9% (active)
53 | O=C(COc1cccc2ccccc12)N1CCN(c2ccccc2)CC1 | -22%
54 | O=C(O)CSc1cccc2cccnc12 | 44.6% (active)
55 | CN=C1SC(CC(=O)Nc2ccccc2F)C(=O)N1C (stereo not given) | 0.465%
56 | COc1ccc2[nH]c(C)c(CN3CCC(C)CC3)c(=O)c2c1 | -2.44%
57 | O=C(OCN1C(=O)c2ccccc2C1=O)c1ccco1 | 0.045%
58 | O=C1CC(N2CCN(C(c3ccccc3)c3ccccc3)CC2)C(=O)N1 (stereo not given) | -9.7%
59 | CCN(CC)CCNC(=O)Cn1cnc2sc(C)c(S(=O)(=O)N3CCOCC3)c2c1=O | 4.68%
60 | COc1ccc(C2CC(c3ccc(F)cc3)Nc3nc(N)nn32)cc1 (stereo not given) | 11.2%

Row | SMILES | growth inhibition
61 | CCOc1ccccc1C(=O)NC1CCN(Cc2nnnn2C2CCCC2)CC1 | -7.94%
62 | CCOc1ccc(C(=O)Nc2c3c(nn2-c2ccc(C)cc2)CS(=O)C3)cc1OCC (stereo not given) | -3.32%
63 | Cc1ccc(-c2nn(C)c(=O)c3ccccc23)cc1CNC(=O)c1ccco1 | -16.5%
64 | O=C(CNS(=O)(=O)c1ccc(C(=O)N2CCCCC2)cc1)N1CCCCC1 | -18.1%
65 | CCOC(=O)CON1C(=O)C(C)(C)N(OCC(=O)OCC)C(=O)C1(C)C | -9.37%
66 | Cc1[nH]c2ccc(-c3n[nH]c(=S)n3C)cc2c1C | -17.6%
67 | Cc1onc(-c2ccccc2Cl)c1C(=O)OCN1C(=O)c2ccccc2C1=O | -12.5%
68 | CSC1=NCCN1C(=O)c1cccs1 | 11.1%
69 | O=C(C1CCC(CNc2c(N3CCCCC3)c(=O)c2=O)CC1)N1CCN(c2ccccn2)CC1 (stereo not given) | -1.08%
70 | CC1CCCN(c2nc3c(c(=O)[nH]c(=O)n3C)n2Cc2ccccc2Cl)C1 (stereo not given) | -35.9%
71 | COc1ccc(CC(=O)N2CC3(C)CC2CC(C)(C)C3)cc1OC (stereo not given) | -2.29%
72 | Cc1cccnc1NC(=O)c1c(O)c2ccccc2n(C)c1=O | 11.4%
73 | CCN(CC)P1(=O)OC(c2cc(OC)c(OC)c(OC)c2)=Nc2c1c(C)nn2-c1ccccc1 (stereo not given) | -13.3%
74 | CCOc1ccc(NC(=O)CSc2nnc(Cn3c(=O)sc4ccccc43)n2C)cc1 | -0.055%
75 | Cc1ccc(N(C(=O)CC2NC(=O)NC2=O)C2(C(=O)NC3CCCC3)CCCCC2)cc1 (stereo not given) | -19.7%
76 | Cn1c(NC(=O)Cc2ccc(F)cc2)cc(=O)n(C)c1=O | -2.77%
77 | COc1ccc(C2CC(=O)c3cnc(NC(=O)c4ccccc4)nc3C2)cc1OC (stereo not given) | -0.645%
78 | Cc1cccc(N2CCN(C(=O)C3CCN(c4nnc(-n5cccc5)s4)CC3)CC2C)c1 (stereo not given) | -21.5%
79 | O=C(NCc1ccccc1)c1cc(S(=O)(=O)N2CCOCC2)ccc1F | -30.7%
80 | O=C(CN1C(=O)C2C3C=CC(C3)C2C1=O)Nc1ccc2nccnc2c1 (stereo not given) | -1.04%
